Results published in ChEMBL document CHEMBL3352225, “Bioreductively Activated Reactive Oxygen Species (ROS) Generators as MRSA Inhibitors” (ACS Med Chem Lett, 2014).
Values after ≈ are worked out from the molar mass of the structure shown. Values joined by “and” are separate entries in the source; they are usually repeats but may differ in a detail not shown here. Equal entries are not always repeated. Active and inactive are the calls of the source. No cut-off for these calls is given here.

Key:
Staphylococcus aureus [1] = test: Antimicrobial activity against methicillin-sensitive Staphylococcus aureus ATCC 29213 after 18 to 20 hrs by microbroth dilution technique; assay type: functional
How it was run: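 MIC taken as the lowest concentration that prevents visible bacterial growth of MSSA 29213, reported in μg/mL.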

Staphylococcus aureus [2] = test: Antimicrobial activity against methicillin-resistant Staphylococcus aureus 7425 after 18 to 20 hrs by microbroth dilution technique; assay type: functional
How it was run: (§1)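 Broth microdilution MIC, taken as the lowest concentration preventing visible growth. MRSA 33591 was the reference strain and the others were clinical MRSA isolates. Vancomycin was tested alongside as comparator. Values are reported in μg/mL and μM.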

Staphylococcus aureus [3] = test: Antimicrobial activity against methicillin-resistant Staphylococcus aureus E288 after 18 to 20 hrs by microbroth dilution technique; assay type: functional; how it was run: as §1
[4] = Superoxide generation in buffer at pH 7.4 assessed as formation of 2-OH-E+ at 200 to 500 ug/ml measured after 10 mins by dihydroethidium assay in presence of DT-diaphorase
How it was run: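 Compound was incubated with NQO1 (DT-diaphorase). The DHE-derived products 2-OH-E+ (superoxide-specific) and E+ (nonspecific oxidation) were separated and quantified by HPLC. The control was compound in pH 7.4 buffer without enzyme.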

[5] = Cytotoxicity against human A549 cells after 72 hrs by MTT assay; assay type: cell-based
Staphylococcus aureus [6] = test: Antimicrobial activity against methicillin-sensitive Staphylococcus aureus ATCC 29213 assessed as intracellular oxidative species generation at 0.5 ug/ml measured after 1 hr by dichlorofluorescein-diacetate fluorescence assay; assay type: functional, organism-based
Staphylococcus aureus [7] = test: Antimicrobial activity against methicillin-resistant Staphylococcus aureus E9902 after 18 to 20 hrs by microbroth dilution technique; assay type: functional; how it was run: as §1
Staphylococcus aureus [8] = test: Antimicrobial activity against methicillin-sensitive Staphylococcus aureus ATCC 29213 assessed as growth inhibition at 8 times MIC measured over 3 hrs in presence of thiourea; assay type: functional, organism-based
Staphylococcus aureus [9] = test: Antimicrobial activity against Staphylococcus aureus assessed as intracellular superoxide generation measured as formation of 2-OH-E+ measured after 1 hr by dihydroethidium assay; assay type: functional, organism-based
How it was run: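 Intact S. aureus cells were incubated with DHE across a range of compound concentrations. Products were 2-hydroxyethidium (2-OH-E+), which is superoxide-specific, and ethidium (E+), which comes from nonspecific oxidation. Untreated bacteria served as the control.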

Staphylococcus aureus [10] = test: Antimicrobial activity against methicillin-resistant Staphylococcus aureus B853 after 18 to 20 hrs by microbroth dilution technique; assay type: functional; how it was run: as §1
[11] = H2O2 generation in buffer at pH 7.4 at 2 ug/ml measured after 5 mins by Amplex Red-based fluorescence assay in presence of DT-diaphorase
Staphylococcus aureus [12] = test: Antimicrobial activity against Staphylococcus aureus assessed as extracellular H2O2 generation at 2 ug/ml measured after 60 mins by Amplex Red-based fluorescence assay; assay type: functional, organism-based
How it was run: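 S. aureus cells were exposed to compound for 60 min, and H2O2 released into the medium was quantified by Amplex Red fluorescence as a surrogate marker for intracellular ROS. Untreated bacteria served as the control.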

[13] = Superoxide generation in buffer at pH 7.4 at 25 uM measured at 1 min interval for 4 mins by luminol-based chemiluminescence assay in presence of DT-diaphorase
How it was run: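 Superoxide from compound plus NQO1 (DT-diaphorase) was followed as a time course by luminol chemiluminescence. The control was compound alone in pH 7.4 buffer.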

Staphylococcus aureus [14] = test: Antimicrobial activity against methicillin-resistant Staphylococcus aureus E151 after 18 to 20 hrs by microbroth dilution technique; assay type: functional; how it was run: as §1
Staphylococcus aureus [15] = test: Antimicrobial activity against methicillin-resistant Staphylococcus aureus 7419 after 18 to 20 hrs by microbroth dilution technique; assay type: functional; how it was run: as §1
Staphylococcus aureus [16] = test: Antimicrobial activity against methicillin-resistant Staphylococcus aureus 33591 after 18 to 20 hrs by microbroth dilution technique; assay type: functional; how it was run: as §1
Staphylococcus aureus [17] = test: Antimicrobial activity against methicillin-resistant Staphylococcus aureus B19506 after 18 to 20 hrs by microbroth dilution technique; assay type: functional; how it was run: as §1
[18] = Selectivity index, ratio of GI50 for human A549 cells to MIC for methicillin-resistant Staphylococcus aureus 33591
Staphylococcus aureus [19] = test: Antimicrobial activity against methicillin-resistant Staphylococcus aureus B0085 after 18 to 20 hrs by microbroth dilution technique; assay type: functional; how it was run: as §1
Staphylococcus aureus [20] = test: Antimicrobial activity against methicillin-resistant Staphylococcus aureus 7386 after 18 to 20 hrs by microbroth dilution technique; assay type: functional; how it was run: as §1
Staphylococcus aureus [21] = test: Induction of DNA damage in methicillin-sensitive Staphylococcus aureus ATCC 29213 assessed as upregulation of RecA expression at 6.7 times MIC measured after 120 mins by PCR analysis; assay type: functional, organism-based
Staphylococcus aureus [22] = test: Antimicrobial activity against methicillin-resistant Staphylococcus aureus B21838 after 18 to 20 hrs by microbroth dilution technique; assay type: functional; how it was run: as §1
Staphylococcus aureus [23] = test: Antimicrobial activity against methicillin-resistant Staphylococcus aureus K-1 after 18 to 20 hrs by microbroth dilution technique; assay type: functional; how it was run: as §1

## CCn1c2c(c3ccccc3c1=O)C(=O)c1ccccc1C2=O
Staphylococcus aureus [1]
  MIC: > 32 µg/mL

## O=C1c2ccccc2C(=O)c2c1c1ccccc1c(=O)n2Cc1ccc(Cl)cc1
Staphylococcus aureus [1]
  MIC: > 32 µg/mL

## O=C1c2ccccc2C(=O)c2c1c1ccccc1c(=O)n2Cc1ccc(C(F)(F)F)cc1
Staphylococcus aureus [1]
  MIC: > 32 µg/mL

## COc1ccc(Cn2c3c(c4ccccc4c2=O)C(=O)c2ccccc2C3=O)cc1
Staphylococcus aureus [1]
  MIC: 32 µg/mL (≈ 80.9 µM)

## Cn1c2c(c3ccccc3c1=O)C(=O)c1ccccc1C2=O
Staphylococcus aureus [1]
  MIC: 1 µg/mL (≈ 3.46 µM)

## O=C1c2ccccc2C(=O)c2c1c1ccccc1c(=O)n2Cc1ccc([N+](=O)[O-])cc1
Staphylococcus aureus [1]
  MIC: 8 µg/mL (≈ 19.5 µM)

## COc1cc(Cn2c3c(c4ccccc4c2=O)C(=O)c2ccccc2C3=O)cc(OC)c1OC
Staphylococcus aureus [1]
  MIC: 8 µg/mL (≈ 17.6 µM)

## CN[C@H](CC(C)C)C(=O)N[C@H]1C(=O)N[C@@H](CC(N)=O)C(=O)N[C@H]2C(=O)N[C@H]3C(=O)N[C@H](C(=O)N[C@H](C(=O)O)c4cc(O)cc(O)c4-c4cc3ccc4O)[C@H](O)c3ccc(c(Cl)c3)Oc3cc2cc(c3O[C@@H]2O[C@H](CO)[C@@H](O)[C@H](O)[C@H]2O[C@H]2C[C@](C)(N)[C@H](O)[C@H](C)O2)Oc2ccc(cc2Cl)[C@H]1O [VANCOMYCIN]
Staphylococcus aureus [2]
  MIC: 0.12 µg/mL (≈ 0.0828 µM)

## C#CCn1c2c(c3ccccc3c1=O)C(=O)c1ccccc1C2=O
Staphylococcus aureus [3]
  MIC: 0.5 µg/mL and 1.6 µM
[4]
  Activity: Active
[5]
  GI50 at 72 h: 8.6 µM
Staphylococcus aureus [6]
  Activity: Active
Staphylococcus aureus [7]
  MIC: 0.5 µg/mL and 1.6 µM
Staphylococcus aureus [8]
  growth inhibition (GI): inactive
Staphylococcus aureus [9]
  Activity: Dose-dependent effect
Staphylococcus aureus [1]
  MIC: 0.5 µg/mL (≈ 1.6 µM)
Staphylococcus aureus [10]
  MIC: 1 µg/mL and 3.19 µM
[11]
  Activity: Active
Staphylococcus aureus [12]
  Activity: Active
[13]
  Activity: Active
Staphylococcus aureus [14]
  MIC: 0.5 µg/mL and 1.6 µM
Staphylococcus aureus [15]
  MIC: 0.12 µg/mL and 0.38 µM
Staphylococcus aureus [16]
  MIC: 0.5 µg/mL and 1.6 µM
Staphylococcus aureus [17]
  MIC: 0.06 µg/mL and 0.19 µM
[18]
  Selectivity Index: >5
Staphylococcus aureus [19]
  MIC: 0.5 µg/mL and 1.6 µM
Staphylococcus aureus [20]
  MIC: 1 µg/mL and 3.19 µM
Staphylococcus aureus [21]
  Activity: Active
Staphylococcus aureus [22]
  MIC: 0.5 µg/mL and 1.6 µM
Staphylococcus aureus [23]
  MIC: 0.25 µg/mL and 0.8 µM
Staphylococcus aureus [2]
  MIC: 0.12 µg/mL and 0.38 µM

## C[C@@H]1O[C@@H]1P(=O)(O)O [FOSFOMYCIN]
Staphylococcus aureus [1]
  MIC: 8 µg/mL (≈ 57.9 µM)

## O=C1c2ccccc2C(=O)c2c1c1ccccc1c(=O)n2Cc1ccccc1
Staphylococcus aureus [1]
  MIC: > 32 µg/mL

## O=C1c2ccccc2C(=O)c2c1c1ccccc1c(=O)n2Cc1ccccc1C(F)(F)F
Staphylococcus aureus [1]
  MIC: > 32 µg/mL

## C=CCn1c2c(c3ccccc3c1=O)C(=O)c1ccccc1C2=O
Staphylococcus aureus [1]
  MIC: > 32 µg/mL

## O=C1c2ccccc2C(=O)c2c1c1ccccc1c(=O)n2C1CCCCC1
Staphylococcus aureus [1]
  MIC: > 32 µg/mL

## NC[C@H]1O[C@H](O[C@H]2[C@H](O)[C@@H](O[C@H]3O[C@H](CO)[C@@H](O)[C@H](N)[C@H]3O)[C@H](N)C[C@@H]2N)[C@H](N)C[C@@H]1O [TOBRAMYCIN]
Staphylococcus aureus [1]
  MIC: 1 µg/mL (≈ 2.14 µM)

## COC(=O)Cn1c2c(c3ccccc3c1=O)C(=O)c1ccccc1C2=O
Staphylococcus aureus [1]
  MIC: > 32 µg/mL

## CCCn1c2c(c3ccccc3c1=O)C(=O)c1ccccc1C2=O
Staphylococcus aureus [1]
  MIC: > 32 µg/mL
